Assay results from ChEMBL document CHEMBL1155671, “New circulin macrocyclic polypeptides from Chassalia parvifolia” (J Nat Prod, 2000).
Positions of bridges follow the written chain, without caps; N, C: chain ends. Residues, ends and D or L forms follow the SMILES beside them.

Key:
Assay type in all cases: functional, organism-based
[1] = system: Human immunodeficiency virus 1; test: Antiviral activity against HIV1 RF in human CEM-SS cells assessed as inhibition of virus-induced cytopathic effect by XTT assay; conditions: Human immunodeficiency virus 1, RF
Outline: (§1)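 Peptide samples dissolved in 100% DMSO or H2O-DMSO (3:1), then diluted to test concentrations. Tested in an in vitro XTT tetrazolium-based cell assay for protection against the cytopathic effects of productive HIV-1 infection. EC50 is the concentration giving 50% protection, determined separately for each virus strain and target cell line pairing.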

[2] = system: Human immunodeficiency virus 1; test: Antiviral activity against HIV1 214 in human CEM-SS cells assessed as inhibition of virus-induced cytopathic effect by XTT assay; conditions: Human immunodeficiency virus 1, CEM-SS; outline: as §1
[3] = system: Human immunodeficiency virus 1; test: Antiviral activity against HIV1 205 in human CEM-SS cells assessed as inhibition of virus-induced cytopathic effect by XTT assay; conditions: Human immunodeficiency virus 1, CEM-SS; outline: as §1
[4] = system: Human immunodeficiency virus 1; test: Antiviral activity against HIV1 G in human CEM-SS cells assessed as inhibition of virus-induced cytopathic effect by XTT assay; conditions: Human immunodeficiency virus 1, CEM-SS; outline: as §1
[5] = system: Human immunodeficiency virus 1; test: Antiviral activity against HIV1 SK1 in human CEM-SS cells assessed as inhibition of virus-induced cytopathic effect by XTT assay; conditions: Human immunodeficiency virus 1, CEM-SS; outline: as §1
[6] = system: Human immunodeficiency virus 1; test: Antiviral activity against HIV1 N119 in human CEM-SS cells assessed as inhibition of virus-induced cytopathic effect by XTT assay; conditions: Human immunodeficiency virus 1, CEM-SS; outline: as §1
[7] = system: Human immunodeficiency virus 1; test: Antiviral activity against HIV1 A17 in human MT2 cells assessed as inhibition of virus-induced cytopathic effect by XTT assay; conditions: Human immunodeficiency virus 1, A17, MT2; outline: as §1
[8] = system: Human immunodeficiency virus 1; test: Antiviral activity against HIV1 G9106 in human MT2 cells assessed as inhibition of virus-induced cytopathic effect by XTT assay; conditions: Human immunodeficiency virus 1, G9106, MT2; outline: as §1
[9] = system: Human immunodeficiency virus 1; test: Antiviral activity against HIV1 H1122 in human MT2 cells assessed as inhibition of virus-induced cytopathic effect by XTT assay; conditions: Human immunodeficiency virus 1, MT2; outline: as §1
[10] = system: Human immunodeficiency virus 1; test: Antiviral activity against HIV1 3B in human MT2 cells assessed as inhibition of virus-induced cytopathic effect by XTT assay; conditions: Human immunodeficiency virus 1, 3B; outline: as §1
[11] = system: Human immunodeficiency virus 1; test: Antiviral activity against HIV1 3B in human CEM-SS cells assessed as inhibition of virus-induced cytopathic effect by XTT assay; conditions: Human immunodeficiency virus 1, 3B; outline: as §1

Row | Structure (SMILES) | EC50 [1] [µM] | EC50 [2] [µM] | EC50 [3] [µM] | EC50 [4] [µM] | EC50 [5] [µM] | EC50 [6] [µM] | EC50 [7] [µM] | EC50 [8] [µM] | EC50 [9] [µM] | EC50 [10] [µM] | EC50 [11] [µM]
1 | CC[C@H](C)[C@@H]1NC(=O)[C@H](CCCCN)NC(=O)[C@H](CC(=O)O)NC(=O)[C@H](Cc2cnc[nH]2)NC(=O)[C@H](Cc2ccc(O)cc2)NC(=O)[C@@H]2CSSC[C@@H]3NC(=O)[C@@H]4CCCN4C(=O)[C@H]([C@@H](C)CC)NC(=O)[C@H](Cc4c[nH]c5ccccc45)NC(=O)[C@H](C(C)C)NC(=O)[C@@H]4CSSC[C@H](NC(=O)[C@H](CCCCN)NC(=O)[C@H](CSSC[C@H](NC(=O)[C@@H]5CCCN5C1=O)C(=O)NCC(=O)N[C@@H](CCC(=O)O)C(=O)N[C@@H](CO)C(=O)N4)NC(=O)[C@H](CC(N)=O)NC(=O)[C@H](Cc1ccccc1)NC(=O)[C@H](C(C)C)NC(=O)[C@H](CO)NC(=O)[C@H]([C@@H](C)O)NC(=O)[C@H](CC(C)C)NC3=O)C(=O)N[C@@H](CCC(=O)O)C(=O)N[C@@H](CC(N)=O)C(=O)N[C@@H](CCCCN)C(=O)N[C@@H](C(C)C)C(=O)N2 [CIRCULIN E] (cyclo(CENKVCYHDKIPCGESCVWIPCLTSVFNCK); disulfide 1-17, 6-22, 13-29) | 0.05 | 0.05 | 0.05 | 0.05 | 0.05 | 0.05 | 0.05 | 0.05 | 0.05 | 0.05 | 
2 | CC[C@H](C)[C@@H]1NC(=O)[C@H](C)NC(=O)[C@H](C)NC(=O)[C@H](CO)NC(=O)[C@H]([C@@H](C)CC)NC(=O)[C@@H]2CSSC[C@@H]3NC(=O)[C@H](C(C)C)NC(=O)[C@H](CCCCN)NC(=O)[C@H](CC(N)=O)NC(=O)[C@H](CCCCN)NC(=O)[C@@H]4CSSC[C@H](NC(=O)[C@H](CO)NC(=O)[C@H](CCC(=O)O)NC(=O)CNC(=O)[C@H](CSSC[C@H](NC(=O)CNC1=O)C(=O)N[C@@H](CO)C(=O)N4)NC(=O)[C@@H]1CCCN1C(=O)[C@H]([C@@H](C)CC)NC(=O)[C@H](C)NC(=O)[C@H](CCCNC(=N)N)NC(=O)[C@H](Cc1ccc(O)cc1)NC3=O)C(=O)N[C@@H](C(C)C)C(=O)N[C@@H](Cc1c[nH]c3ccccc13)C(=O)N[C@@H]([C@@H](C)CC)C(=O)N1CCC[C@H]1C(=O)N2 [CIRCULIN F] (cyclo(AAIGCSCKNKVCYRAIPCGESCVWIPCIS); disulfide 5-18, 7-22, 12-27) | 0.05 | 0.05 | 0.05 | 0.05 | 0.05 | 0.05 | 0.05 | 0.05 | 0.05 | 0.05 | 
3 | CC[C@H](C)[C@@H]1NC(=O)[C@@H]2CSSC[C@@H]3NC(=O)[C@H](C(C)C)NC(=O)[C@H](CCCCN)NC(=O)[C@H](CO)NC(=O)[C@H](CCCCN)NC(=O)[C@@H]4CSSC[C@H](NC(=O)[C@H](CO)NC(=O)[C@H](CCC(=O)O)NC(=O)CNC(=O)[C@H](CSSC[C@H](NC(=O)CNC(=O)[C@H](C)NC(=O)[C@H](C(C)C)NC(=O)[C@H](CO)NC(=O)[C@H]([C@@H](C)O)NC1=O)C(=O)N[C@@H](CO)C(=O)N4)NC(=O)[C@@H]1CCCN1C(=O)[C@H]([C@@H](C)CC)NC(=O)CNC(=O)[C@H](CC(N)=O)NC(=O)[C@H](CCCNC(=N)N)NC(=O)[C@H](Cc1ccc(O)cc1)NC3=O)C(=O)N[C@@H](C(C)C)C(=O)N[C@@H](Cc1ccccc1)C(=O)N[C@@H]([C@@H](C)CC)C(=O)N1CCC[C@H]1C(=O)N2 [CIRCULIN C] (cyclo(AGCSCKSKVCYRNGIPCGESCVFIPCITSV); disulfide 3-17, 5-21, 10-26) | 0.165 | 0.213 | 0.155 | 0.111 | 0.051 | 0.241 | 0.247 | 0.067 | 0.048 | 0.2 | 0.073
